In the library only some 3.3% were active in any assay of this set; here they are far more common.
SIAE inh: inhibitors of human sialic acid acetylesterase SIAE. SIAE FP-Rh probe binding, fluorescence polarization. inhibition, % at 9.66 µM. hit rate 0.69% among 370,000. AID 1053197;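 active = inhibition above a cutoff: mean of compounds within the control limits plus 3 SD of those, cut at about 17% in these data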;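 also: 0% = plate median of compound wells and 100% = probe without SIAE protein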
Target sequence (Q9HAT2 whole entry, looked up): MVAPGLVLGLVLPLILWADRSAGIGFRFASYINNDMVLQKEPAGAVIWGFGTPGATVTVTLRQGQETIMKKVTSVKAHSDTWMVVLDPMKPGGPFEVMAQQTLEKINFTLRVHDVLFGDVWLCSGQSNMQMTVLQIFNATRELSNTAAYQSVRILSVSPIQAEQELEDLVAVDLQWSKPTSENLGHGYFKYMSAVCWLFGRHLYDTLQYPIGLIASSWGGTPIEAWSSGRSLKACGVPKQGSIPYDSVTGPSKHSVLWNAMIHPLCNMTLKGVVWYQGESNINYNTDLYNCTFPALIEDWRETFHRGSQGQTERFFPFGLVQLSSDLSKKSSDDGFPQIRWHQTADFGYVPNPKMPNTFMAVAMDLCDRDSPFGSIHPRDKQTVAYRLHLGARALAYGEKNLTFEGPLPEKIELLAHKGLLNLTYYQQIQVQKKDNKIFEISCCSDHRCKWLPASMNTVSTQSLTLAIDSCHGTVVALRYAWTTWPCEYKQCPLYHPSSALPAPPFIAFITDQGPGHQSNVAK
mABHD4 FP: inhibits mouse alpha/beta hydrolase domain 4; hit rate 0.54% among 370,000; inhibition, % at 8.92 µM; purified mABHD4, FP-Rh probe fluorescence polarization; AID 720543; Q8VD66;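 active = inhibition exceeding the mean over every tested compound plus 3 SD, cut at about 30% in these data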;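 also: 0% = plate median of compound wells and 100% = S159A mutant with DMSO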
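Material: mouse ABHD4 enzyme, wild type; Benchmarks: S159A mutant high control, sample median low control; Buffer or medium: HEPES pH 7.0, NaCl, Pluronic buffer; Signal: fluorescence polarization; Read-out: percent inhibition of probe binding, normalized to plate controls; Timing: pre-incubation 45 min, probe exposure 60 min, at 25 °C; Dosing: 8.92 µM, single dose.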
rCAG binder: molecules binding r(CAG) RNA repeats; r(CAG) RNA repeat, TO-PRO-1 dye displacement fluorescence; inhibition, % at 3 µM; hit rate 1.3% among 370,000; AID 651821;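 active = inhibition above the plate cutoff, the mean of all test compounds on that plate plus 3 SD, cut at about 35% in these data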;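 also: 0% = DMSO alone and 100% = 100 µM mitoxantrone as full dye displacement; higher means more dye released from RNA so lower well fluorescence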
PRMT1 inh: PRMT1 (human) inhibition, primary screen; Q99873; recombinant PRMT1, activity-based probe fluorescence polarization; inhibition, % at 2.79 µM; hit rate 1.3% among 370,000; AID 652257;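 active = inhibition above about 21% made by adding two undisclosed values, limit read from the data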
TCR-CD3 inh: blocks the human TCR-CD3 interaction. hit rate 0.37% among 360,000. AID 651800. inhibition, % at 9.4 µM. TAMRA-labeled TCR probe fluorescence, biochemical; in the data active = inhibition above about 19%;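 also: recombinant mutant TCR 2C K166C tagged with TAMRA read by polarization; 0% = receptor in buffer alone and 100% = receptor with positive control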
PRMT1 inh conf: PRMT1 (human) inhibition, FP confirmation. shares compounds with PRMT1 inh. recombinant His-PRMT1, activity-based probe fluorescence polarization. inhibition, % at 2.79 µM. hit rate 42% among 3,300;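 active = mean inhibition across replicates above the hit cutoff derived for the earlier primary screen, cut at about 22% in these data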
The depositor's hits bear a star; nt = no result shown.

SMILES | SIAE inh | mABHD4 FP | rCAG binder | PRMT1 inh | TCR-CD3 inh | PRMT1 inh conf
O=C(O)c1ccc(CSc2nnc(-c3ccco3)o2)cc1 | 9 | -6 | 0 | -1 | 3 | nt
Cn1c(SCC(=O)NCCN2CCCCC2)nc2cccnc21 | 3 | 0 | 2 | -6 | nt | nt
COc1cccc(-c2nnc3sc(-c4ccc(Br)o4)nn23)c1 | -1 | -1 | 7 | -2 | nt | nt
Brc1ccc2nc(-c3ccco3)c(CC3CCCCC3)n2c1 | 10 | 15 | 28 | 12 | 11 | nt
CC1(C)Cc2c(C#N)c(N3CCCC3)nc(-c3ccco3)c2CO1 | 0 | 7 | 30 | 27* | 0 | 26*
COc1cc(-c2c(C(=O)c3ccccc3)[nH]c(N)c2C(=O)NCCc2c[nH]c3ccccc23)ccc1F | 3 | 19 | 11 | -2 | 0 | nt
O=C1C=CC(=Nc2ccc3c(c2)Cc2cc(F)ccc2-3)O1 | -6 | 4 | 5 | 74* | 4 | 87*
COc1ccc(/C=C2/CN(Cc3ccc(OC)cc3OC)C3=N[C@H](c4ccccc4)CC(=O)N32)cc1 | -4 | -6 | 6 | 3 | nt | nt
CC(C)Sc1nc(SCC(=O)NCc2ccco2)c2c3c(sc2n1)COC(C)(C)C3 | -14 | -22 | 14 | 31* | 1 | 10
O=C(NCCc1ccccc1)OCc1cn(-c2cccc(F)c2F)nn1 | -5 | -1 | 1 | 4 | nt | nt
COc1ccccc1NC(=O)c1cc(=O)[nH]c2ccccc12 | 4 | 5 | 14 | 25* | -10 | 6
CC(C)C[C@@H]1COc2cc(N3CCCC3)ccc2S(=O)(=O)N1C | 0 | 7 | -2 | 1 | nt | nt
COc1ccccc1N1C(=O)c2cccc3c(N(C)CCO)ccc(c23)C1=O | -10 | 0 | -83 | 66* | 11 | 47*
CC(C)[N+]1=C2C=CC=CC=C2SC12C([N+](=O)[O-])=CC(=[N+]([O-])[O-])C=C2[N+](=O)[O-] (stereo unspecified) | 0 | 6 | 13 | 37* | -3 | 14
CC(=O)Nc1c(O)nc(SCC(=O)Nc2ccc(C(C)=O)cc2)[nH]c1=O | -1 | -3 | 2 | 59* | 11 | 19
CCC(=O)OCCNc1cc(Sc2nccn2C)c2nonc2c1[N+](=O)[O-] | -1 | 2 | 1 | 43* | 4 | 65*
N#CCC[C@@H]1CC[C@]2(CCCN(C(=O)C3CCCCC3)C2)O1 | 5 | 6 | 0 | 4 | nt | nt
Cc1nn(Cc2ccc(C(=O)Nc3nc4c(C)cccc4s3)o2)c(C)c1Br | -18 | -10 | 8 | 3 | 1 | nt
CC(=O)CSc1nc2c(c(=O)[nH]c(=O)n2C)n1Cc1cccc(Br)c1 | 4 | -15 | -6 | 36* | -11 | 13
CC(C)=CCC/C(C)=C/CN1CC(=O)N2[C@H](C[C@@]3(n4ccc5ccccc54)c4ccccc4N(S(=O)(=O)c4ccccc4)[C@@H]23)C1=O | -8 | 4 | 14 | -8 | nt | nt
NNc1cc([N+](=O)[O-])cc2c1C(=O)N(Cc1ccccc1)S2=O (stereo unspecified) | 4 | 15 | 21 | 26* | -1 | 3
COCCNC(=O)C1Nc2ccc(OC(F)(F)F)cc2C2C=CCC12 (stereo unspecified) | 13 | 29 | 29 | 26* | 3 | 7
CCC(=O)N1CCc2cc(Br)c(S(=O)(=O)N3CCCC(C(=O)NC(C)(C)C)C3)cc21 (stereo unspecified) | -4 | 4 | 6 | 1 | nt | nt
CC(C)C1C(=O)N(Cc2cn(CCC3OCCCO3)nn2)CCS(=O)(=O)N1Cc1ccc(-c2ccc(F)nc2)cc1 (stereo unspecified) | 0 | 6 | 3 | 5 | -3 | nt
CCOc1cc(C(=O)NC(CC(=O)O)c2ccc(OC3CCCC3)cc2)cc(OCC)c1OCC (stereo unspecified) | -8 | -4 | 0 | 6 | -2 | nt
SMILES | SIAE inh | mABHD4 FP | rCAG binder | PRMT1 inh | TCR-CD3 inh | PRMT1 inh conf
CC(=O)Nc1c(O)nc(SCC(=O)Nc2cccc(C)c2)[nH]c1=O | 3 | 9 | -2 | 54* | 4 | 3
O=S1(=O)c2c(cccc2N2CCSCC2)Oc2ccccc2CN1Cc1cn(Cc2ccc(C(F)(F)F)cc2)nn1 | -7 | -8 | 8 | -4 | nt | nt
CC(C)(C)c1ccc(NC(=O)COC(=O)c2ccc3ncsc3c2)cc1 | -13 | -11 | 7 | 6 | -4 | nt
COc1ccc(/C=N/NC(=O)C(=O)/C=C2\NC3(CCCC3)Cc3ccccc32)cc1 | -19 | -23 | 13 | 3 | -2 | nt
N#CC1=C2SCN(c3ccc(F)cc3)CN2C(=O)CC1c1cccc(F)c1 (stereo unspecified) | 7 | 12 | 21 | 27* | 0 | 61*
CN(CCOC(=O)c1cc2ccccc2o1)C1CN(Cc2cn(Cc3ccccc3F)nn2)S(=O)(=O)C1 (stereo unspecified) | 4 | 2 | -1 | 2 | nt | nt
Cc1onc(-c2ccccc2Cl)c1C(=O)N1CCC(Cc2ccccc2)CC1 | 0 | -5 | -5 | 8 | -5 | nt
CC1=C(C)CC(C(=O)NC2CCCC2)C(C(=O)O)C1 (stereo unspecified) | 6 | -2 | -3 | 5 | 2 | nt
Nc1cccnc1Sc1cccc(Cl)c1 | 0 | 8 | -1 | 31* | 4 | 4
CN(CCO)c1cc(Sc2nc3ccccc3s2)c2nonc2c1[N+](=O)[O-] | 7 | 22 | 19 | 90* | -4 | 89*
Cc1c(O)nc(SCC(=O)Nc2nccs2)n(-c2ccccc2F)c1=O | 3 | 6 | -2 | 28* | 8 | 18
CCC1Oc2ccc(C)cc2N(CC(=O)N(Cc2ccc(C)o2)C2CCCC2)C1=O (stereo unspecified) | 6 | -6 | -3 | 47* | -3 | 38*
O=c1c([N+](=O)[O-])c(Cl)c2ccccc2n1Cc1ccccc1 | 6 | 7 | nt | 43* | nt | 36*
CC(C)n1c(-c2ccccc2)nc(=S)c2c1CCCC2 | 1 | 13 | 1 | 36* | -5 | 3
Cc1cc(OCC(=O)NC(Cc2ccc(Cl)cc2)C(=O)O)c2c(C)cc(=O)oc2c1 (stereo unspecified) | 8 | 3 | 22 | -2 | 12 | nt
CC(=O)Nc1ccc(S(=O)(=O)Nc2nccs2)cc1 | -2 | 8 | -3 | 2 | -3 | nt
COc1ccc(N/C=C2/Sc3ccccc3NC2=O)cc1 | 6 | 5 | -1 | 33* | 1 | 30*
CCOC(=O)C1CCCN(C2CC(=O)N(c3ccccc3)C2=O)C1 (stereo unspecified) | -2 | 1 | -1 | 57* | -6 | 0
O=C(NNS(=O)(=O)c1ccccc1[N+](=O)[O-])c1ccccc1Cl | 8 | 1 | 2 | -2 | 0 | nt
CCOC(=O)C1CCN(CC(O)COCc2ccccc2)CC1 (stereo unspecified) | 6 | 12 | -3 | -2 | 6 | nt
Cc1ccc(S(=O)(=O)NN=CC=CC=NNS(=O)(=O)c2ccc(C)cc2)cc1 | 6 | 16 | 26 | 39* | -5 | 44*
Cc1cc(NS(=O)(=O)c2ccc(NC(=O)COc3ccc(Cl)cc3)cc2)no1 | -7 | -12 | 19 | 4 | -1 | nt
O=C1c2ccccc2C(=O)N1c1ccccc1 | 6 | 4 | -2 | 7 | -4 | nt
